Tests used:
Type in all cases: toxicity, cell-based
HEK-293T = assay: Incucyte cell viability with HEK293T; settings: human, 10 µM, compound concentration 10 uM; note: filed as whole numbers so only -1 and 0 and 1 occur
U2OS = assay: Incucyte cell viability with U2OS; settings: human, 10 µM, compound concentration 10 uM; note: filed as whole numbers so only -1 and 0 and 1 occur
Fibroblast = assay: Multiplex assay against human fibroblast
Method in brief: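 Values for tubulin, mitochondrial-mass and membrane-permeability phenotypes are per cents of cells with healthy nuclei. These cells were identified by CellPathfinder machine-learning gating of live cells that had been stained at seeding with Hoechst33342, BioTracker Green Microtubule Cytoskeleton Dye, MitoTracker Red and Annexin V Alexa Fluor 680 and imaged on a CQ1 microscope at 37°C and 5% CO2 after compound addition. The gating first set Hoechst high-intensity objects apart from normal cells, then split normal cells into healthy, pyknosed or fragmented nuclei, and pyknosed cells into mitotic or apoptotic.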

[1] = 0 h, replicate number 1, timepoint 0 hours
[2] = 12 h, 1 µM, compound concentration 1 uM, replicate 1
[3] = 12 h, 1 µM, compound concentration 1 uM, replicate 2
[4] = 12 h, 10 µM, compound concentration 10 uM, replicate 1
[5] = 12 h, 10 µM, compound concentration 10 uM, replicate 2
[6] = 24 h, 1 µM, compound concentration 1 uM, replicate 1
[7] = 24 h, 1 µM, compound concentration 1 uM, replicate 2
[8] = 24 h, 10 µM, compound concentration 10 uM, replicate 1
[9] = 24 h, 10 µM, compound concentration 10 uM, replicate 2
[10] = 48 h, 1 µM, compound concentration 1 uM, replicate 1
[11] = 48 h, 1 µM, compound concentration 1 uM, replicate 2
[12] = 48 h, 10 µM, compound concentration 10 uM, replicate 1
[13] = 48 h, 10 µM, compound concentration 10 uM, replicate 2

## CNc1oc(-c2cccc3ccccc23)nc1C#N
HEK-293T; [1]
  Growth Rate: 0
HEK-293T; 12 h, replicate number 1, timepoint 12 hours
  Growth Rate: 1
HEK-293T; 18 h, replicate number 1, timepoint 18 hours
  Growth Rate: 1
HEK-293T; 24 h, replicate number 1, timepoint 24 hours
  Growth Rate: 1
U2OS; [1]
  Growth Rate: 0
U2OS; 18 h, replicate number 2, timepoint 18 hours
  Growth Rate: 1
U2OS; 24 h, replicate number 2, timepoint 24 hours
  Growth Rate: 1
Fibroblast; [2]
  Population Apoptotic (%): 75%
  Population Fragmented Nuclei (%): 65%
  Population Healthy Nuclei (%): 23%
  Population Hoechst High Intensity Objects (%): 70%
  Population Membrane Permeable-Phenotype (%): 25%
  Population Mitochondria Different-Phenotype (%): 0%
  Population Mitotic Cells (%): 25%
  Population Normal (%): 29%
  Population Pyknosed Nuclei (%): 10%
  Population Tubulin-Different-Phenotype (%): 14%
  Total Cell Count: 381
Fibroblast; [3]
  Population Apoptotic (%): 0%
  Population Fragmented Nuclei (%): 29%
  Population Healthy Nuclei (%): 67%
  Population Hoechst High Intensity Objects (%): 15%
  Population Membrane Permeable-Phenotype (%): 3%
  Population Mitochondria Different-Phenotype (%): 11%
  Population Mitotic Cells (%): 100%
  Population Normal (%): 84%
  Population Pyknosed Nuclei (%): 2%
  Population Tubulin-Different-Phenotype (%): 7%
  Total Cell Count: 100
Fibroblast; [4]
  Population Apoptotic (%): 92%
  Population Fragmented Nuclei (%): 41%
  Population Healthy Nuclei (%): 23%
  Population Hoechst High Intensity Objects (%): 64%
  Population Membrane Permeable-Phenotype (%): 0%
  Population Mitochondria Different-Phenotype (%): 0%
  Population Mitotic Cells (%): 7%
  Population Normal (%): 35%
  Population Pyknosed Nuclei (%): 35%
  Population Tubulin-Different-Phenotype (%): 0%
  Total Cell Count: 3193
Fibroblast; [5]
  Population Apoptotic (%): 80%
  Population Fragmented Nuclei (%): 55%
  Population Healthy Nuclei (%): 16%
  Population Hoechst High Intensity Objects (%): 46%
  Population Membrane Permeable-Phenotype (%): 1%
  Population Mitochondria Different-Phenotype (%): 3%
  Population Mitotic Cells (%): 19%
  Population Normal (%): 53%
  Population Pyknosed Nuclei (%): 28%
  Population Tubulin-Different-Phenotype (%): 24%
  Total Cell Count: 92
Fibroblast; [6]
  Population Apoptotic (%): 33%
  Population Fragmented Nuclei (%): 66%
  Population Healthy Nuclei (%): 27%
  Population Hoechst High Intensity Objects (%): 70%
  Population Membrane Permeable-Phenotype (%): 6%
  Population Mitochondria Different-Phenotype (%): 0%
  Population Mitotic Cells (%): 66%
  Population Normal (%): 29%
  Population Pyknosed Nuclei (%): 5%
  Population Tubulin-Different-Phenotype (%): 3%
  Total Cell Count: 391
Fibroblast; [7]
  Population Apoptotic (%): 25%
  Population Fragmented Nuclei (%): 28%
  Population Healthy Nuclei (%): 67%
  Population Hoechst High Intensity Objects (%): 6%
  Population Membrane Permeable-Phenotype (%): 1%
  Population Mitochondria Different-Phenotype (%): 10%
  Population Mitotic Cells (%): 75%
  Population Normal (%): 93%
  Population Pyknosed Nuclei (%): 3%
  Population Tubulin-Different-Phenotype (%): 21%
  Total Cell Count: 113
Fibroblast; [8]
  Population Apoptotic (%): 93%
  Population Fragmented Nuclei (%): 44%
  Population Healthy Nuclei (%): 24%
  Population Hoechst High Intensity Objects (%): 66%
  Population Membrane Permeable-Phenotype (%): 1%
  Population Mitochondria Different-Phenotype (%): 0%
  Population Mitotic Cells (%): 6%
  Population Normal (%): 33%
  Population Pyknosed Nuclei (%): 31%
  Population Tubulin-Different-Phenotype (%): 0%
  Total Cell Count: 2998
Fibroblast; [9]
  Population Apoptotic (%): 81%
  Population Fragmented Nuclei (%): 57%
  Population Healthy Nuclei (%): 16%
  Population Hoechst High Intensity Objects (%): 44%
  Population Membrane Permeable-Phenotype (%): 3%
  Population Mitochondria Different-Phenotype (%): 3%
  Population Mitotic Cells (%): 18%
  Population Normal (%): 55%
  Population Pyknosed Nuclei (%): 25%
  Population Tubulin-Different-Phenotype (%): 26%
  Total Cell Count: 116
Fibroblast; [10]
  Population Apoptotic (%): 40%
  Population Fragmented Nuclei (%): 71%
  Population Healthy Nuclei (%): 23%
  Population Hoechst High Intensity Objects (%): 77%
  Population Membrane Permeable-Phenotype (%): 22%
  Population Mitochondria Different-Phenotype (%): 4%
  Population Mitotic Cells (%): 60%
  Population Normal (%): 22%
  Population Pyknosed Nuclei (%): 5%
  Total Cell Count: 411
Fibroblast; [11]
  Population Apoptotic (%): 80%
  Population Fragmented Nuclei (%): 75%
  Population Healthy Nuclei (%): 19%
  Population Hoechst High Intensity Objects (%): 78%
  Population Membrane Permeable-Phenotype (%): 31%
  Population Mitochondria Different-Phenotype (%): 0%
  Population Mitotic Cells (%): 20%
  Population Normal (%): 21%
  Population Pyknosed Nuclei (%): 4%
  Population Tubulin-Different-Phenotype (%): 4%
  Total Cell Count: 519
Fibroblast; [12]
  Population Apoptotic (%): 85%
  Population Fragmented Nuclei (%): 47%
  Population Healthy Nuclei (%): 22%
  Population Hoechst High Intensity Objects (%): 65%
  Population Membrane Permeable-Phenotype (%): 0%
  Population Mitochondria Different-Phenotype (%): 0%
  Population Mitotic Cells (%): 14%
  Population Normal (%): 34%
  Population Pyknosed Nuclei (%): 30%
  Population Tubulin-Different-Phenotype (%): 0%
  Total Cell Count: 2643
Fibroblast; [13]
  Population Fragmented Nuclei (%): 46%
  Population Healthy Nuclei (%): 23%
  Population Hoechst High Intensity Objects (%): 69%
  Population Normal (%): 30%
  Population Tubulin-Different-Phenotype (%): 1%
  Total Cell Count: 2437
